Measured values from publication PMC9340768 (Journal of Medicinal Chemistry, 2022).
Values after ≈ are worked out from the molar mass of the structure shown.

Key:
[1] = system: human PBMCs cocultured with HT1376; assay: PBMC/HT1376 coculture cytokine secretion assay; assay type: cell-based; conditions: anti-CD3 stimulated PBMCs with HT1376
Summary of the method: (§1)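 Frozen healthy-donor human PBMCs were thawed, washed in PBS with benzonase and resuspended in RPMI with 10% heat-inactivated FBS, HEPES and glutamine. PBMCs (1 × 10^6/mL) were plated with tumor cells (1 × 10^5/mL) at 10:1, stimulated with soluble anti-CD3 OKT3 (100 ng/mL), and given diluted test compound. Incubation was 2 days at 37 °C, 5% CO2. Supernatant IFNγ and IL-2 were measured by Luminex; four-parameter fit, n = 3.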

[2] = Pharmacokinetics in Sprague-Dawley rats; conditions: rat, in vivo, iv, 2 mg/kg, SD rats, 2 mg/kg IV bolus; for clearance: CL (mL/min/kg); for half-life: t½ (h), terminal half-life
[3] = system: CT26-Nectin-4 tumors; assay: CT26-Nectin-4 syngeneic tumor model; assay type: in vivo, Balb/c mice; conditions: 1 and 5 mg/kg QD IP
[4] = system: MC38-Nectin-4 tumors; assay: CIVO intratumoral microdosing pharmacodynamics; assay type: in vivo, huCD137 C57Bl/6 mice; conditions: 1.85 μM microdose, 24 h, IHC; compared to vehicle or MMAE injection sites
Summary of the method: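 C57BL/6J-hCD137 mice bearing subcutaneous MC38-Nectin-4 tumors (around 860 mm3; three mice) were anesthetized and microdosed transcutaneously with the CIVO device. Each 2 μL injection held vehicle (25 mM histidine, 10% sucrose pH 7), 120 μM MMAE or 1.85 μM test compound, plus fluorescent tracking microspheres. Tumors were taken 24 h later, formalin-fixed, paraffin-embedded and stained by fluorescent IHC for CD8, GzB and DAPI. CD8+/GzB+ cells were normalized to total CD8+ cells; one-way ANOVA with Dunnett's post-test.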

[5] = system: human PBMCs cocultured with MC38-Nectin-4; assay: PBMC/MC38-Nectin-4 coculture cytokine secretion assay; assay type: cell-based; conditions: anti-CD3 stimulated; IFNγ after 48 h
Summary of the method: as §1

[6] = biological target: human CD137 (Homo sapiens, UniProt Q07011); assay: SPR binding to human CD137
[7] = Thermodynamic solubility; assay type: physicochemical; conditions: pH 7.4

| SMILES | secretion of proinflammatory cytokines IFNγ and IL-2 [1] | clearance [2] | half-life [2] | Kd [6] | other results |
| --- | --- | --- | --- | --- | --- |
| CCCC[C@@H]1NC(=O)[C@H](Cc2ccc(O)cc2)NC(=O)[C@@H]2CCCN2C(=O)[C@H](CC(=O)O)NC(=O)[C@H](C)NC(=O)[C@H](Cc2ccccc2)NC(=O)[C@@H]2CSCCC(=O)N3CN(CN(C3)C(=O)CCSC[C@@H](C(=O)N[C@@H](C)C(N)=O)NC1=O)C(=O)CCSC[C@H](NC(C)=O)C(=O)N[C@@H](CC(C)(C)C)C(=O)N1CCC[C@H]1C(=O)N[C@@H](CCC(=O)O)C(=O)N[C@H](CCCCNC(=O)CCc1cn(CCOCCOCCOCCOCCOCCC(=O)N[C@H]3CSCCC(=O)N4CN5CN(C4)C(=O)CCSC[C@H](NC(=O)[C@@H](CC(=O)O)NC(=O)[C@H](Cc4cccc6ccccc46)NC(=O)[C@@H]4CCCN4C3=O)C(=O)N[C@@H](CCSC)C(=O)N[C@@H](CCCCNC(=N)N)C(=O)N[C@@H](CC(=O)O)C(=O)N[C@@H](Cc3c[nH]c4ccccc34)C(=O)N[C@@H](CO)C(=O)N[C@@H]([C@@H](C)O)C(=O)N3CCC[C@H]3C(=O)N3C[C@H](O)C[C@H]3C(=O)N[C@@H](Cc3c[nH]c4ccccc34)C(=O)N[C@H](C(N)=O)CSCCC5=O)nn1)C(=O)N1CCC[C@H]1C(=O)N[C@@H](Cc1ccc(O)cc1)C(=O)N2 [BCY10572] | dose-dependent increase | 18 mL/min/kg |  |  | antitumor activity ([3]; huCD137-Balb/c mice): Potent antitumor activity; antitumor activity ([3]; wt Balb/c mice): no BCY10572 antitumor activity |
| CCCC[C@@H]1NC(=O)[C@H](Cc2ccc(O)cc2)NC(=O)[C@@H]2CCCN2C(=O)[C@H](CC(=O)O)NC(=O)[C@H](C)NC(=O)[C@H](Cc2ccccc2)NC(=O)[C@@H]2CSCCC(=O)N3CN(CN(C3)C(=O)CCSC[C@@H](C(=O)N[C@@H](C)C(N)=O)NC1=O)C(=O)CCSC[C@H](NC(=O)[C@H](C)NC(C)=O)C(=O)N[C@@H]([C@@H](C)CC)C(=O)N[C@@H](CCC(=O)O)C(=O)N[C@@H](CCC(=O)O)C(=O)N[C@H](CCCCNC(=O)CCc1cn(CCOCCOCCOCCN(CCOCCOCCOCCC(=O)N[C@H]3CSCCC(=O)N4CN5CN(C4)C(=O)CCSC[C@H](NC(=O)[C@@H](CC(=O)O)NC(=O)[C@H](Cc4cccc6ccccc46)NC(=O)[C@@H]4CCCN4C3=O)C(=O)N[C@@H](CCSC)C(=O)N[C@@H](CCCCNC(=N)N)C(=O)N[C@@H](CC(=O)O)C(=O)N[C@@H](Cc3c[nH]c4ccccc34)C(=O)N[C@@H](CO)C(=O)N[C@@H]([C@@H](C)O)C(=O)N3CCC[C@H]3C(=O)N3C[C@H](O)C[C@H]3C(=O)N[C@@H](Cc3c[nH]c4ccccc34)C(=O)N[C@H](C(N)=O)CSCCC5=O)CCOCCOCCOCCn3cc(CCC(=O)NCCCC[C@H]4NC(=O)[C@H](CCC(=O)O)NC(=O)[C@H](CCC(=O)O)NC(=O)[C@H]([C@@H](C)CC)NC(=O)[C@@H](NC(=O)[C@H](C)NC(C)=O)CSCCC(=O)N5CN6CN(C5)C(=O)CCSC[C@H](NC(=O)[C@H](Cc5ccc(O)cc5)NC(=O)[C@H](CCC(N)=O)NC4=O)C(=O)N[C@@H](Cc4ccccc4)C(=O)N[C@@H](C)C(=O)N[C@@H](CC(=O)O)C(=O)N4CCC[C@H]4C(=O)N[C@@H](Cc4ccc(O)cc4)C(=O)N[C@@H](CCCC)C(=O)N[C@H](C(=O)N[C@@H](C)C(N)=O)CSCCC6=O)nn3)nn1)C(=O)N[C@@H](CCC(N)=O)C(=O)N[C@@H](Cc1ccc(O)cc1)C(=O)N2 [BCY11864] | dose-dependent increase |  | 0.95 h |  | proportion of CD8+/GzB+ double positive cells of total CD8+ cells [4]: increase; functional activity in PBMCs cocultured with MC38-Nectin-4 [5]: functionally active |
| CCCC[C@@H]1NC(=O)[C@H](Cc2ccc(O)cc2)NC(=O)[C@@H]2CCCN2C(=O)[C@H](CC(N)=O)NC(=O)[C@H](C)NC(=O)[C@H](Cc2ccccc2)NC(=O)[C@@H]2CSCCC(=O)N3CN(CN(C3)C(=O)CCSC[C@H](NC(C)=O)C(=O)N[C@@H](CC(C)(C)C)C(=O)N3CCC[C@H]3C(=O)N[C@@H](CCC(=O)O)C(=O)N[C@H](CCCCNC(=O)CCc3cn(CCOCCOCCOCCN(CCOCCOCCOCCC(=O)N[C@H]4CSCCC(=O)N5CN6CN(C5)C(=O)CCSC[C@H](NC(=O)[C@@H](CC(=O)O)NC(=O)[C@H](Cc5cccc7ccccc57)NC(=O)[C@@H]5CCCN5C4=O)C(=O)N[C@@H](CCSC)C(=O)N[C@@H](CCCCNC(=N)N)C(=O)N[C@@H](CC(=O)O)C(=O)N[C@@H](Cc4c[nH]c5ccccc45)C(=O)N[C@@H](CO)C(=O)N[C@@H]([C@@H](C)O)C(=O)N4CCC[C@H]4C(=O)N4C[C@H](O)C[C@H]4C(=O)N[C@@H](Cc4c[nH]c5ccccc45)C(=O)N[C@H](C(N)=O)CSCCC6=O)CCOCCOCCOCCn4cc(CCC(=O)NCCCC[C@H]5NC(=O)[C@H](CCC(=O)O)NC(=O)[C@@H]6CCCN6C(=O)[C@H](CC(C)(C)C)NC(=O)[C@@H](NC(C)=O)CSCCC(=O)N6CN7CN(C6)C(=O)CCSC[C@H](NC(=O)[C@H](Cc6ccc(O)cc6)NC(=O)[C@@H]6CCCN6C5=O)C(=O)N[C@@H](Cc5ccccc5)C(=O)N[C@@H](C)C(=O)N[C@@H](CC(N)=O)C(=O)N5CCC[C@H]5C(=O)N[C@@H](Cc5ccc(O)cc5)C(=O)N[C@@H](CCCC)C(=O)N[C@H](C(N)=O)CSCCC7=O)nn4)nn3)C(=O)N3CCC[C@H]3C(=O)N[C@@H](Cc3ccc(O)cc3)C(=O)N2)C(=O)CCSC[C@@H](C(N)=O)NC1=O [BCY12486] |  |  |  | ~8 nM |  |
| CCCC[C@@H]1NC(=O)[C@H](Cc2ccc(O)cc2)NC(=O)[C@@H]2CCCN2C(=O)[C@H](CCC(=O)O)NC(=O)[C@H](C)NC(=O)[C@H](Cc2ccccc2)NC(=O)[C@@H]2CSCCC(=O)N3CN(CN(C3)C(=O)CCSC[C@H](NC(C)=O)C(=O)N[C@@H](CC(C)(C)C)C(=O)N3CCC[C@H]3C(=O)N[C@@H](CCC(=O)O)C(=O)N[C@H](CCCCNC(=O)CCc3cn(CCOCCOCCOCCN(CCOCCOCCOCCC(=O)N[C@H]4CSCCC(=O)N5CN6CN(C5)C(=O)CCSC[C@H](NC(=O)[C@@H](CC(=O)O)NC(=O)[C@H](Cc5cccc7ccccc57)NC(=O)[C@@H]5CCCN5C4=O)C(=O)N[C@@H](CCSC)C(=O)N[C@@H](CCCCNC(=N)N)C(=O)N[C@@H](CC(=O)O)C(=O)N[C@@H](Cc4c[nH]c5ccccc45)C(=O)N[C@@H](CO)C(=O)N[C@@H]([C@@H](C)O)C(=O)N4CCC[C@H]4C(=O)N4C[C@H](O)C[C@H]4C(=O)N[C@@H](Cc4c[nH]c5ccccc45)C(=O)N[C@H](C(N)=O)CSCCC6=O)CCOCCOCCOCCn4cc(CCC(=O)NCCCC[C@H]5NC(=O)[C@H](CCC(=O)O)NC(=O)[C@@H]6CCCN6C(=O)[C@H](CC(C)(C)C)NC(=O)[C@@H](NC(C)=O)CSCCC(=O)N6CN7CN(C6)C(=O)CCSC[C@H](NC(=O)[C@H](Cc6ccc(O)cc6)NC(=O)[C@@H]6CCCN6C5=O)C(=O)N[C@@H](Cc5ccccc5)C(=O)N[C@@H](C)C(=O)N[C@@H](CCC(=O)O)C(=O)N5CCC[C@H]5C(=O)N[C@@H](Cc5ccc(O)cc5)C(=O)N[C@@H](CCCC)C(=O)N[C@H](C(N)=O)CSCCC7=O)nn4)nn3)C(=O)N3CCC[C@H]3C(=O)N[C@@H](Cc3ccc(O)cc3)C(=O)N2)C(=O)CCSC[C@@H](C(N)=O)NC1=O [BCY12487] |  |  |  | ~8 nM |  |
| CCCC[C@@H]1NC(=O)[C@H](Cc2ccc(O)cc2)NC(=O)[C@@H]2CCCN2C(=O)[C@H](CC(=O)O)NC(=O)[C@H](C)NC(=O)[C@H](Cc2ccccc2)NC(=O)[C@@H]2CSCCC(=O)N3CN(CN(C3)C(=O)CCSC[C@@H](C(N)=O)NC1=O)C(=O)CCSCCC(=O)N[C@@H](CC(C)(C)C)C(=O)N1CCC[C@H]1C(=O)N[C@@H](CCC(=O)O)C(=O)N[C@H](CCCCNC(=O)CCc1cn(CCOCCOCCOCCN(CCOCCOCCOCCC(=O)N[C@H]3CSCCC(=O)N4CN5CN(C4)C(=O)CCSC[C@H](NC(=O)[C@@H](CC(=O)O)NC(=O)[C@H](Cc4cccc6ccccc46)NC(=O)[C@@H]4CCCN4C3=O)C(=O)N[C@@H](CCSC)C(=O)N[C@@H](CCCCNC(=N)N)C(=O)N[C@@H](CC(=O)O)C(=O)N[C@@H](Cc3c[nH]c4ccccc34)C(=O)N[C@@H](CO)C(=O)N[C@@H]([C@@H](C)O)C(=O)N3CCC[C@H]3C(=O)N3C[C@H](O)C[C@H]3C(=O)N[C@@H](Cc3c[nH]c4ccccc34)C(=O)N[C@H](C(N)=O)CSCCC5=O)CCOCCOCCOCCn3cc(CCC(=O)NCCCC[C@H]4NC(=O)[C@H](CCC(=O)O)NC(=O)[C@@H]5CCCN5C(=O)[C@H](CC(C)(C)C)NC(=O)CCSCCC(=O)N5CN6CN(C5)C(=O)CCSC[C@H](NC(=O)[C@H](Cc5ccc(O)cc5)NC(=O)[C@@H]5CCCN5C4=O)C(=O)N[C@@H](Cc4ccccc4)C(=O)N[C@@H](C)C(=O)N[C@@H](CC(=O)O)C(=O)N4CCC[C@H]4C(=O)N[C@@H](Cc4ccc(O)cc4)C(=O)N[C@@H](CCCC)C(=O)N[C@H](C(N)=O)CSCCC6=O)nn3)nn1)C(=O)N1CCC[C@H]1C(=O)N[C@@H](Cc1ccc(O)cc1)C(=O)N2 [BCY12587] | dose-dependent increase | 4.5 mL/min/kg | 17 h |  | solubility thermodynamic [7]: 3100 µg/mL (≈ 446 µM) |
